ChEMBL document CHEMBL1137224, “Design, synthesis, and evaluation of 3,4-dihydro-2H-[1,4]diazepino[6,7,1-hi]indol-1-ones as inhibitors of poly(ADP-ribose) polymerase” (J Med Chem, 2004)
pIC50, pKi: −log10 of the molar value.

Key:
[1] = biological target: Poly [ADP-ribose] polymerase 1 (Homo sapiens, UniProt P09874)
A549 [2] = experiment: Ratio of cytotoxicity of topotecan to cytotoxicity of compound at 0.4 uM in combination with topotecan; format: functional, Homo sapiens
A549 [3] = experiment: In vitro cytotoxicity against human lung carcinoma A549 cells; format: functional, cell-based
Procedure, shortened: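 A549 cells seeded 16–24 h before treatment, then exposed to compound alone for 3 or 5 days. Relative cell number read by MTT (0.2 μg/μL, 4 h, DMSO-solubilized, 540 nm) or SRB (10% TCA fix 1 h at 4 °C, 0.4% SRB 30 min, Tris-solubilized, 515 nm). Cytotoxicity taken as % OD of treated versus mock-treated culture; IC50 reported.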

A549 [4] = experiment: In vitro cytotoxicity of compound at 0.4 uM in combination with topotecan against human lung carcinoma A549 cells; format: functional, cell-based
Procedure, shortened: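 A549 cells seeded 16–24 h ahead, then exposed to topotecan plus 0.4 μM PARP-1 inhibitor for 3 or 5 days. Cell number read by MTT (540 nm) or SRB (515 nm). Cytotoxicity expressed as % OD relative to mock-treated culture; topotecan IC50 reported in presence of inhibitor.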

Poly [ADP-ribose] polymerase 1, sequence (P09874 whole entry): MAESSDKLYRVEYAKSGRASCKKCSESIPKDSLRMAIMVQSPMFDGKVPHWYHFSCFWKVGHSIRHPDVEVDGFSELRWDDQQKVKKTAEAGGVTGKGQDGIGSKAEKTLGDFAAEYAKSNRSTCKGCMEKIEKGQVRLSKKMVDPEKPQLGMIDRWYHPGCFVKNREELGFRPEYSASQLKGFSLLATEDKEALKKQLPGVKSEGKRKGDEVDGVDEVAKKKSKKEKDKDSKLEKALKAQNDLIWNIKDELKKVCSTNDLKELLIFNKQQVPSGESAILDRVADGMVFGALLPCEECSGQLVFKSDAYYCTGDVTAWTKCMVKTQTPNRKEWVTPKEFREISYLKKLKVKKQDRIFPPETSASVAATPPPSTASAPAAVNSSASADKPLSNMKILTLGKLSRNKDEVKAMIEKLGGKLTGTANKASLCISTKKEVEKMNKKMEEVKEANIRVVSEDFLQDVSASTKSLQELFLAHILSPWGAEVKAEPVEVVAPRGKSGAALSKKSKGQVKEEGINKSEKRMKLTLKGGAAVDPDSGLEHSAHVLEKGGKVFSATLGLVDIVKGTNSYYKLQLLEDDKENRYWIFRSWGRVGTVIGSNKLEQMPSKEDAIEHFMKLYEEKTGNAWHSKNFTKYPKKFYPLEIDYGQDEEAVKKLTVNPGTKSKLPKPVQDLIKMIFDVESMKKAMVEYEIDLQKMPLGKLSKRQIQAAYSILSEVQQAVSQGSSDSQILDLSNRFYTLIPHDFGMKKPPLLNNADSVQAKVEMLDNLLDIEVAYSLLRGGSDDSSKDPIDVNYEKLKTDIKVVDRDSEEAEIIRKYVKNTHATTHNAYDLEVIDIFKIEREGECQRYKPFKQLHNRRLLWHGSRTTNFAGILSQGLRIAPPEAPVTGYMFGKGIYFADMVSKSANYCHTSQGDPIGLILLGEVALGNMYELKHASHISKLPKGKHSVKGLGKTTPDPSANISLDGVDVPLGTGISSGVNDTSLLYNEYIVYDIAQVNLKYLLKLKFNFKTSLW

Question: `Cc1nc2c(O)cccc2c(=O)[nH]1` was tested. Which pKi [1] did it give?
Answer: 7.28

Question: With `Cc1cccc2c1CCNC2=O` as the molecule, how does the pKi [1] read?
Answer: 7.15

Question: `N=C(NO)C1c2cccc3c2N(CCNC3=O)C1c1ccc(F)cc1` (stereo not given) was tested. Which pKi [1] did it give?
Answer: 7.06

Question: Which results are given for `Cc1c(-c2ccc(F)cc2)n2c3c(cccc13)C(=O)NCC2`?
Answer: PF50 (A549 [2]): 1.1; pIC50 (A549 [3]): 5.22; pIC50 (A549 [4]): 7.66

Question: With `O=Cc1cn2c3c(cccc13)C(=O)NCC2` as the molecule, how does the pKi [1] read?
Answer: 6.75

Question: How did the PF50 (A549 [2]) turn out when `CN(C)Cc1cccc(-c2cc3cccc4c3n2CCNC4=O)c1` was run?
Answer: 1.6

Question: And the pIC50 (A549 [3])?
Answer: 4.96

Question: And the pIC50 (A549 [4])?
Answer: 7.82

Question: `O=C1NCCn2c(-c3ccc(Cn4cccc4)cc3)cc3cccc1c32` was tested. Which pKi [1] did it give?
Answer: 8.17

Question: For `O=C1NCCn2cc(/C=N/O)c3cccc1c32`, which PF50 (A549 [2]) is on record?
Answer: 1.3

Question: And the pIC50 (A549 [3])?
Answer: 5.10

Question: What about the pIC50 (A549 [4]) of the same molecule?
Answer: 7.73

Question: How did the pKi [1] turn out when `NN/N=C/c1c(-c2ccc(F)cc2)n2c3c(cccc13)C(=O)NCC2` was run?
Answer: 7.24

Question: How did the pKi [1] turn out when `CN(C)Cc1ccc(-c2cc3cccc4c3n2CCNC4=O)cc1` was run?
Answer: 8.19

Question: And the PF50 (A549 [2])?
Answer: 1.9

Question: And the pIC50 (A549 [3])?
Answer: 5.15

Question: What about the pIC50 (A549 [4]) of the same molecule?
Answer: 7.90

Question: For `O=C1NCCn2c(-c3ccc(F)cc3)cc3cccc1c32`, which PF50 (A549 [2]) is on record?
Answer: 1.8

Question: And the pIC50 (A549 [3])?
Answer: 5.10

Question: What about the pIC50 (A549 [4]) of the same molecule?
Answer: 7.88

Question: How did the pKi [1] turn out when `CNCc1cccc(-c2cc3cccc4c3n2CCNC4=O)c1` was run?
Answer: 8.16

Question: Which PF50 (A549 [2]) does the source give for `O=C1NCCn2c(-c3ccc(F)cc3)c(/C=N/O)c3cccc1c32` here?
Answer: 1.2

Question: And the pIC50 (A549 [3])?
Answer: > 6.10

Question: What about the pIC50 (A549 [4]) of the same molecule?
Answer: 7.70

Question: What does the source list for `O=C1NCCn2c(-c3ccc(Cl)cc3)cc3cccc1c32`?
Answer: PF50 (A549 [2]): 1.8; pIC50 (A549 [3]): 5.52; pIC50 (A549 [4]): 7.88

Question: `O=C1NCCn2c(-c3cccc(Cn4cccc4)c3)cc3cccc1c32` was tested. Which pKi [1] did it give?
Answer: 7.90
